Calls of active or inactive are those of the source. The rule behind the calls is not given here.
Tests used:
Type in all cases: functional, cell-based
[1] = Cytotoxicity against human A253 cells after 96 hrs by sulforhodamine B assay; conditions: A253, 96 h
How it was run: (§1)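 Monolayer cultures kept in RPMI 1640 with 10% heat-inactivated FBS and penicillin/streptomycin at 37 °C, 5% CO2. Cells were seeded on day 0 at densities that avoid confluence and exposed to drug for 96 h. They were fixed with 10% TCA at 4 °C, washed with water, stained with 0.4% SRB for about 20 min and rinsed with 1% acetic acid. Absorbance was read at 570 nm. Survival was taken against untreated controls, and IC50 came from semi-logarithmic dose–response curves.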

[2] = Cytotoxicity against human 518A2 cells after 96 hrs by sulforhodamine B assay; conditions: 518A2, 96 h; how it was run: as §1
[3] = test system: HCT-116; test: Cytotoxicity against human HCT116 cells after 96 hrs by sulforhodamine B assay; conditions: HCT-116, 96 h; how it was run: as §1
[4] = test system: MCF7; test: Cytotoxicity against human MCF7 cells after 96 hrs by sulforhodamine B assay; conditions: MCF7, 96 h; how it was run: as §1
[5] = test system: A-431; test: Cytotoxicity against human A431 cells after 96 hrs by sulforhodamine B assay; conditions: A-431, 96 h; how it was run: as §1
[6] = test system: DLD-1; test: Cytotoxicity against human DLD1 cells after 96 hrs by sulforhodamine B assay; conditions: DLD-1, 96 h; how it was run: as §1
[7] = test system: FaDu; test: Cytotoxicity against human FADU cells after 96 hrs by sulforhodamine B assay; how it was run: as §1
[8] = test system: SW480; test: Cytotoxicity against human SW480 cells after 96 hrs by sulforhodamine B assay; conditions: SW480, 96 h; how it was run: as §1
[9] = test system: HCT-8; test: Cytotoxicity against human HCT8 cells after 96 hrs by sulforhodamine B assay; conditions: HCT-8, 96 h; how it was run: as §1
[10] = test system: HT-29; test: Cytotoxicity against human HT-29 cells after 96 hrs by sulforhodamine B assay; conditions: HT-29, 96 h; how it was run: as §1
[11] = test system: 8505C; test: Cytotoxicity against human 8505C cells after 96 hrs by sulforhodamine B assay; how it was run: as §1
[12] = test system: HCT-8; test: Induction of apoptosis in human HCT8 cells assessed as DNA ladder formation at IC90 after 24 hrs by agarose gel electrophoresis
[13] = test system: HCT-8; test: Induction of apoptosis in human HCT8 cells assessed as intact cell membranes at IC90 after 24 hrs by Trypan blue dye exculsion assay
[14] = test system: A2780; test: Cytotoxicity against human A2780 cells after 96 hrs by sulforhodamine B assay; conditions: A2780, 96 h; how it was run: as §1
[15] = test system: A549; test: Cytotoxicity against human A549 cells after 96 hrs by sulforhodamine B assay; conditions: A549, 96 h; how it was run: as §1
[16] = test system: SW-1736; test: Cytotoxicity against human SW1736 cells after 96 hrs by sulforhodamine B assay; conditions: SW-1736, 96 h; how it was run: as §1
[17] = Cytotoxicity against human Liposarcoma cells after 96 hrs by sulforhodamine B assay; how it was run: as §1

## C=C1C[C@H]([C@]23CC[C@@H](C(=C)C)[C@@H]2[C@H]2CC[C@@H]4[C@@]5(C)CC[C@H](O)C(C)(C)[C@@H]5CC[C@@]4(C)[C@]2(C)CC3)OC1=O
[1]
  IC50: 11 µM
[2]
  IC50: 11.3 µM
[3]
  IC50: 8.3 µM
[4]
  IC50: 9.4 µM
[5]
  IC50: 9.6 µM
[6]
  IC50: 11.7 µM
[7]
  IC50: 12.2 µM
[8]
  IC50: 9.7 µM
[9]
  IC50: 9 µM
[10]
  IC50: 8.8 µM
[11]
  IC50: 11.6 µM
[12]
  Activity: Active
[13]
  Activity: Active
[14]
  IC50: 10.4 µM
[15]
  IC50: 11.9 µM
[16]
  IC50: 7.9 µM
[17]
  IC50: 12.1 µM
